Source: article PMC2854023 (Journal of biomolecular screening, 2010)
Read-outs that look alike come from different tables or passages of the source.

How the values were obtained:
human PDE7A1 = human PDE7A1 (Homo sapiens, UniProt Q13946); experiment: Fission yeast 5FOA growth assay / HTS, PDE7A-expressing strain CHP1189; format: cell-based; conditions: for average OD600 in PDE7A HTS: 20μM compound, 48 hours growth in 5FOA medium, duplicate; for stimulation of 5FOA-resistant growth, PDE7A-expressing strain: range of concentrations, 48 hours, OD600
Outline: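 Fission yeast strain CHP1189 carries human PDE7A in place of cgs2, plus gpa2Δ, pap1Δ and fbp1-ura4/fbp1-lacZ reporters. It was grown to exponential phase in EMM with 2.5 mM cAMP, then resuspended in 5FOA medium at 1 × 10^5 cells/ml. Compounds were mostly at 20μM, in duplicate, with DMSO negative and 5mM cAMP positive controls. Growth was 48 h at 30°C, read as OD600. Per-plate Z scores were combined into a composite Z score.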

[1] = test system: TNFα release by LPS-treated U937 cells; experiment: TNFα release assay in PMA-activated, LPS-treated U937 cells; format: cell-based, human; conditions: for TNFα release, combined with rolipram, 3 hours LPS / TNFα release, combined with rolipram, 20 hours LPS: 10μM each, compared to rolipram alone
Outline: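 U937 cells at 10^6 cells/ml in RPMI 1640 with 10% FBS were primed 17 hr with 300 ng/ml PMA. Aliquots of […] were diluted with equal medium and given 10 μM compound, alone or with rolipram, for 1 hr; vehicle was ethanol with <0.1% DMSO. LPS (25 μg/ml) followed, and supernatant TNFα was measured by ELISA at 3 or 20 h. Values are % of vehicle, 2–6 independent experiments, paired one-tailed t-test.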

PDE7A = PDE7A (Homo sapiens, UniProt Q13946); experiment: In vitro PDE enzyme assay; format: biochemical
Outline: (§1)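 Radiometric PDE assay with 25nM initial 3H-cAMP for 15 min, over which the hydrolysis rate was constant. 3H-AMP was separated by Ba(OH)2 precipitation and remaining cAMP counted by scintillation. PDE7A was commercial; PDE7B was a gift. IC50 is the concentration halving the hydrolysis rate relative to vehicle controls. PDE7B Km came from Michaelis-Menten kinetics, analysed by Lineweaver-Burke and Eadie-Hofstee plots.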

PDE7B = PDE7B (Homo sapiens, UniProt Q9NP56); experiment: In vitro PDE enzyme assay; format: biochemical; conditions: for IC50 on PDE7B relative to PDE7A: in vitro enzyme assays, PDE7B vs PDE7A
Outline: as §1

human PDE7B1 = human PDE7B1 (Homo sapiens, UniProt Q9NP56); experiment: Fission yeast 5FOA growth assay, PDE7B-expressing strain; format: cell-based; conditions: range of concentrations, 48 hours, OD600
Outline: (§2)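 5FOA growth assays, run as in the PDE7A screen, used fission yeast strains expressing human PDE4A1, PDE4B2, PDE4D3 or PDE7B1 from the cgs2 locus. Compound was added over a concentration range, with DMSO kept below 0.2%. Cultures grew 48 h at 30°C. OD600 is the mean of four wells.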

human PDE4A1 = human PDE4A1 (Homo sapiens, UniProt P27815); experiment: Fission yeast 5FOA growth assay, PDE4A1-expressing strain; format: cell-based; conditions: dose response, 48 hours
Outline: as §2

human PDE4B2 = human PDE4B2 (Homo sapiens, UniProt Q07343); experiment: Fission yeast 5FOA growth assay, PDE4B2-expressing strain; format: cell-based; conditions: dose response, 48 hours
Outline: as §2

human PDE4D3 = human PDE4D3 (Homo sapiens, UniProt Q08499); experiment: Fission yeast 5FOA growth assay, PDE4D3-expressing strain; format: cell-based; conditions: dose response, 48 hours
Outline: as §2

mouse PDE4A1 = molecular target: T1, mouse PDE4A1 (Mus musculus, UniProt O89084); experiment: Fission yeast HTS, mouse PDE4A1-expressing strain; format: cell-based; conditions: 20μM
T1 sequence (O89084 1-610 isoform O89084-2): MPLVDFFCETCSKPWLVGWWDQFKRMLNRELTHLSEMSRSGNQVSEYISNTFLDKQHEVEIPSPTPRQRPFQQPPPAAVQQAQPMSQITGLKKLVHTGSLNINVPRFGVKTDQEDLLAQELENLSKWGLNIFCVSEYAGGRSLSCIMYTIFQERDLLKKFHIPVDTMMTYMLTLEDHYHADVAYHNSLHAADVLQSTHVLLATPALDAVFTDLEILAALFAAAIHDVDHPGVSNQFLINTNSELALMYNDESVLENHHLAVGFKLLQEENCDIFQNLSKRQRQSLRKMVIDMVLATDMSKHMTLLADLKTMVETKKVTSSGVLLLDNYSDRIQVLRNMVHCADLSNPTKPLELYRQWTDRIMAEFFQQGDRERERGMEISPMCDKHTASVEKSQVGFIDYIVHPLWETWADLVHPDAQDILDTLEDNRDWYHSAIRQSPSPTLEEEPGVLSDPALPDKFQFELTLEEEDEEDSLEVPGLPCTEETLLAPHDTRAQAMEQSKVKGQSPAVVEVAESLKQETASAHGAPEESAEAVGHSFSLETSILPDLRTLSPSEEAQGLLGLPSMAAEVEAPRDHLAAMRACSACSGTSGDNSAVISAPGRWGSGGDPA

PDE1B = PDE1B (Homo sapiens, UniProt Q01064); experiment: Fission yeast 5FOA growth assay, PDE1B-expressing strain; format: cell-based; conditions: data not shown
Outline: (§3)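 Fission yeast 5FOA growth assays used strains each expressing one mammalian PDE, read as OD600. For cGMP-specific PDEs, strains lacked adenylate cyclase and the 5FOA medium contained 30μM to 1mM cGMP.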

PDE1C = PDE1C (Homo sapiens, UniProt Q14123); experiment: Fission yeast 5FOA growth assay, PDE1C-expressing strain; format: cell-based; conditions: data not shown
Outline: as §3

PDE2A = PDE2A (Homo sapiens, UniProt O00408); experiment: Fission yeast 5FOA growth assay, PDE2A-expressing strain; format: cell-based; conditions: data not shown
Outline: as §3

PDE3B = PDE3B (Homo sapiens, UniProt Q13370); experiment: Fission yeast 5FOA growth assay, PDE3B-expressing strain; format: cell-based; conditions: data not shown
Outline: as §3

PDE5A = PDE5A (Homo sapiens, UniProt O76074); experiment: Fission yeast 5FOA growth assay, PDE5A-expressing strain; format: cell-based; conditions: data not shown
Outline: as §3

PDE8A = PDE8A (Homo sapiens, UniProt O60658); experiment: Fission yeast 5FOA growth assay, PDE8A-expressing strain; format: cell-based; conditions: data not shown
Outline: as §3

PDE9A = PDE9A (Homo sapiens, UniProt O76083); experiment: Fission yeast 5FOA growth assay, PDE9A-expressing strain; format: cell-based; conditions: data not shown
Outline: as §3

PDE11A = PDE11A (Homo sapiens, UniProt Q9HCR9); experiment: Fission yeast 5FOA growth assay, PDE11A-expressing strain; format: cell-based; conditions: data not shown
Outline: as §3

PDE10A = experiment: Fission yeast 5FOA growth assay, PDE10A-expressing strain; format: cell-based; conditions: 40μM compound, data not shown
Outline: as §3

[2] = molecular target: PDE4D catalytic domain (residues 86-413 of PDE4D2) (Homo sapiens, UniProt Q08499); experiment: In vitro enzyme assay, PDE4D catalytic domain; format: biochemical
Outline: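 PDE4D catalytic domain (PDE4D2 residues 86-413) was expressed in and purified from E. coli and tested in the 3H-cAMP hydrolysis assay with Ba(OH)2 precipitation. Enzyme was at 16 nM with 25 nM test compound across varying cAMP concentrations. A separate panel used 2μM compound against PDE4A, PDE4B and PDE4D catalytic domains.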

[3] = molecular target: full-length PDE4D2 (residues 1-507) (Homo sapiens, UniProt Q08499); experiment: In vitro enzyme assay, full-length PDE4D2; format: biochemical; conditions: data not shown
[4] = 10μM, 1 hr pretreatment, vs vehicle-treated control

Sequence of PDE4D catalytic domain (residues 86-413 of PDE4D2) (Q08499 388-715): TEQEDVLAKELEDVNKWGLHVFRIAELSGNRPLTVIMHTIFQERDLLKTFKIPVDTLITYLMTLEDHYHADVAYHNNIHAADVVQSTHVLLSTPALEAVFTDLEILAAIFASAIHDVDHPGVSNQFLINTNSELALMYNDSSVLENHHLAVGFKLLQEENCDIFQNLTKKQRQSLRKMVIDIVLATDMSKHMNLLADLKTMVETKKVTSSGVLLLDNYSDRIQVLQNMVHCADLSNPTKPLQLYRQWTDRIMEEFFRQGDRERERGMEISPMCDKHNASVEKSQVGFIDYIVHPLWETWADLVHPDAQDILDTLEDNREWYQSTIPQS
Sequence of PDE7B (Q9NP56 whole entry, species assumed): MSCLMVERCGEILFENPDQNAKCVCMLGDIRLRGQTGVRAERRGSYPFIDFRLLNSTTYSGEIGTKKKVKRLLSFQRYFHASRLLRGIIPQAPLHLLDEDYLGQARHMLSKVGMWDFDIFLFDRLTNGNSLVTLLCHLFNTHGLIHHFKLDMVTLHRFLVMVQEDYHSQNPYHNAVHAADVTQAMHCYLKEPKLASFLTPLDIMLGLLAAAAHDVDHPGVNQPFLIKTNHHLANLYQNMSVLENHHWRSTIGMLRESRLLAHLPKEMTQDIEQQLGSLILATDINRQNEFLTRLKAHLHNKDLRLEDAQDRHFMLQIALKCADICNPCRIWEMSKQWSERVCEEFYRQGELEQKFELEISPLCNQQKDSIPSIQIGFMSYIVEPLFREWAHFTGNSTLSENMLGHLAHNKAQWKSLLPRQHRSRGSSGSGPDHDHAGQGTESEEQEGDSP
Sequence of human PDE7A1 (Q13946 whole entry): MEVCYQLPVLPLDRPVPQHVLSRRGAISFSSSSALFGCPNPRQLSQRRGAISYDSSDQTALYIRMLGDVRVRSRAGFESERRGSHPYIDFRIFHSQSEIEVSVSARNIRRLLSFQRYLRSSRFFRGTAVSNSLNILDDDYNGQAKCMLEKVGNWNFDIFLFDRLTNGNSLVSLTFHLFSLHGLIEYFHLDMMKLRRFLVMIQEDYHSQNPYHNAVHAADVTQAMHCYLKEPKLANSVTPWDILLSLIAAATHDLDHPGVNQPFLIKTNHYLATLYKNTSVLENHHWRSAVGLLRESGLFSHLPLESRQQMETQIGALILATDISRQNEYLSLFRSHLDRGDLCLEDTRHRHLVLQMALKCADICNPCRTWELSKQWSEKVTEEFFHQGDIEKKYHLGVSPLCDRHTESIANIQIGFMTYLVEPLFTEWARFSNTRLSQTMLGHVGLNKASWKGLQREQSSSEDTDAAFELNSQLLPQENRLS
Sequence of human PDE7B1 (Q9NP56 whole entry): as the sequence (Q9NP56 whole entry, species assumed) above
Sequence of PDE7A (Q13946 whole entry, species assumed): as the sequence (Q13946 whole entry) above
Sequence of human PDE4D3 (Q08499 1-673 isoform Q08499-2): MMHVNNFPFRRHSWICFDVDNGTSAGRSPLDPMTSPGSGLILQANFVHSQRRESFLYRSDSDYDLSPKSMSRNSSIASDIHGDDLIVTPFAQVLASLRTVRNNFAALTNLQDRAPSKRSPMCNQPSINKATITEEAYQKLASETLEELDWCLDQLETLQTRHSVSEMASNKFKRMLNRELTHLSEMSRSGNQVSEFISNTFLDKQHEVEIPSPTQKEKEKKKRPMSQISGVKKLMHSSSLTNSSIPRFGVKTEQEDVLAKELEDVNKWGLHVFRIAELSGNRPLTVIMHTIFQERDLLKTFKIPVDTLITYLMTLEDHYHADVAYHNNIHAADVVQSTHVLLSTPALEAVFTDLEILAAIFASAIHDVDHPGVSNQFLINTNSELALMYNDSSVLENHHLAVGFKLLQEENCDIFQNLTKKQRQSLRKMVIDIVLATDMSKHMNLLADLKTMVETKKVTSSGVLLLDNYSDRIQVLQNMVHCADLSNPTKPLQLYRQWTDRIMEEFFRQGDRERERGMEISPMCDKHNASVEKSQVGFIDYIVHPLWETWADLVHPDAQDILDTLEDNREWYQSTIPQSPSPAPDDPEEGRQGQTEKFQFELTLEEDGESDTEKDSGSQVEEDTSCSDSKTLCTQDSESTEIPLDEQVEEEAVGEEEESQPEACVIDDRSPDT
Sequence of full-length PDE4D2 (residues 1-507) (Q08499 303-809): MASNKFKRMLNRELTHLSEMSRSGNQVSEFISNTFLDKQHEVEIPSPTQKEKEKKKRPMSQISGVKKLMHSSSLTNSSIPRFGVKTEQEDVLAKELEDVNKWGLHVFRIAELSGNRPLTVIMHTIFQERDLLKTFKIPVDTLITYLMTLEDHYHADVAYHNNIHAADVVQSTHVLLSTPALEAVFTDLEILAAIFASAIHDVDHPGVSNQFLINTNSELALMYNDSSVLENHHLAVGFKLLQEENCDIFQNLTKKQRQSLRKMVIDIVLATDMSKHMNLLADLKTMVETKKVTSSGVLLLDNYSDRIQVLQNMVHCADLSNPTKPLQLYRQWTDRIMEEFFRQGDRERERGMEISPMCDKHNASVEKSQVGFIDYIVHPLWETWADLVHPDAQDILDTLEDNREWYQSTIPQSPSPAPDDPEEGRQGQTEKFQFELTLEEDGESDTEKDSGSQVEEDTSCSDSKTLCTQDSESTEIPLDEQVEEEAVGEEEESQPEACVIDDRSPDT
Sequence of PDE1C (Q14123 whole entry, species assumed): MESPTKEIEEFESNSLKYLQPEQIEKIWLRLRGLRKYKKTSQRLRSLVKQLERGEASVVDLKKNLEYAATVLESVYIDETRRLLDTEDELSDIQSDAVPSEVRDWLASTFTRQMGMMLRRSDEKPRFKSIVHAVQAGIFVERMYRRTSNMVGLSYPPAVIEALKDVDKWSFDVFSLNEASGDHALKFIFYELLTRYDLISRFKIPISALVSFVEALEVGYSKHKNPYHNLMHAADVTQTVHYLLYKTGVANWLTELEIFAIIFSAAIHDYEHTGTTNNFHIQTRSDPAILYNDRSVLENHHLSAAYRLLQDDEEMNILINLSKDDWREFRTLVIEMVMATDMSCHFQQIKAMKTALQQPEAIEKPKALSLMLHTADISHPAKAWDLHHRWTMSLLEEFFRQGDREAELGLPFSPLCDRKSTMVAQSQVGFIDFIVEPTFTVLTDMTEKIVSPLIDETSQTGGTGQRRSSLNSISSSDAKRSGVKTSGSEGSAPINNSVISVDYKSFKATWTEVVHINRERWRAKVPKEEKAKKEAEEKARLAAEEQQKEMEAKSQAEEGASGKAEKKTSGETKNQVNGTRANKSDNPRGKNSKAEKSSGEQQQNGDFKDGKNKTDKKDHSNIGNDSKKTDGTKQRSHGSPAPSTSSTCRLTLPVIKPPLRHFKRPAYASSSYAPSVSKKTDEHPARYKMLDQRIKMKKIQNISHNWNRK
Sequence of PDE8A (O60658 whole entry, species assumed): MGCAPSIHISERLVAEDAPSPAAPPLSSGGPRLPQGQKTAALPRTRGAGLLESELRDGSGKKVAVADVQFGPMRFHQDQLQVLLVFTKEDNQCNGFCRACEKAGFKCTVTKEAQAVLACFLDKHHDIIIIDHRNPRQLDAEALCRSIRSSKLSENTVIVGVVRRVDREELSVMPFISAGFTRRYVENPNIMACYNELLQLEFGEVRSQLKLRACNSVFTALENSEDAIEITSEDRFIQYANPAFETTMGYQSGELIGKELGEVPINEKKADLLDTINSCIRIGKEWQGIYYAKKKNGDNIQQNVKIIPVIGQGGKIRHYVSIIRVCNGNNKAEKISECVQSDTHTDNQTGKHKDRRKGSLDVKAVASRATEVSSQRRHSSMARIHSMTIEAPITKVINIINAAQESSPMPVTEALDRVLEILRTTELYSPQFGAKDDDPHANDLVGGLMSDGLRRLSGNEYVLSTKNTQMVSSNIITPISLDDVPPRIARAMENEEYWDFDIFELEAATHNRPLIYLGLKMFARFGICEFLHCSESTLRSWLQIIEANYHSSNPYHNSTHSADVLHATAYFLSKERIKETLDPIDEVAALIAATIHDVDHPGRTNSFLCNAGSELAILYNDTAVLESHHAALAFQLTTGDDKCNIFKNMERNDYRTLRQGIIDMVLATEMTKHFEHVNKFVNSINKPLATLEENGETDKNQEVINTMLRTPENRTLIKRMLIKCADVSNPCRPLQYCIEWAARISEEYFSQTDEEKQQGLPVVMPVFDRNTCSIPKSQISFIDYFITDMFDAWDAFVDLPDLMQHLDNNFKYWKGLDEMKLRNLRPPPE
Sequence of human PDE4A1 (P27815 1-647 isoform P27815-4): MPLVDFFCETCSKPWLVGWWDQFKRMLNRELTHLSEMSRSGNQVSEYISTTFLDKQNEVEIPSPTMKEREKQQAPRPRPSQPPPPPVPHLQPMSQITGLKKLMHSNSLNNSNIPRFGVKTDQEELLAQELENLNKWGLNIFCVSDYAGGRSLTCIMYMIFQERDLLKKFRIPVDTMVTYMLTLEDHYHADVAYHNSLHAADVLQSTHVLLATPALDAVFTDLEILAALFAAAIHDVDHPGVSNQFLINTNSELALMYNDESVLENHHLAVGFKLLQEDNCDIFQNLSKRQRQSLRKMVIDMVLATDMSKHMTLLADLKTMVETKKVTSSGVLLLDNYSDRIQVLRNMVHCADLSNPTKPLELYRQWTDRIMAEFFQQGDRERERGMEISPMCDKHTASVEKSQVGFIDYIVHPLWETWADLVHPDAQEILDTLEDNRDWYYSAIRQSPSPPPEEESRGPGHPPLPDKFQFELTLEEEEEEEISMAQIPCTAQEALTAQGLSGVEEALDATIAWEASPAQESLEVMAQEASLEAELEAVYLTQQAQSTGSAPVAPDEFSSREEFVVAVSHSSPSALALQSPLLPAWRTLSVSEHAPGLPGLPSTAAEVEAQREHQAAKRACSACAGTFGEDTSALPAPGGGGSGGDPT

With `CC(=O)O[C@@H]1CC[C@@]2(C)[C@@H](CC[C@@H]3[C@@H]2CC[C@]2(C)C(=O)CC[C@@H]32)C1` [androsterone acetate] the “average OD600 in PDE7A HTS” value (human PDE7A1) was > 0.821.
For `COc1ccc(C2CNC(=O)C2)cc1OC1CCCC1` (centres unmarked) [rolipram, reference compound], the “TNFα release, compound alone, 20 hours LPS” value [1, 4] was “significant reduction in TNFα release”.
`Cc1ccc([N+](=O)[O-])cc1S(=O)(=O)N(C)C` [BRL50481, 3-(N,N-dimethylsulfonamido)-4-methyl-nitrobenzene, reference compound] was tested, and the IC50 (PDE7A; read-out: IC50 against PDE7A, in vitro enzyme assay) was ~150 nM, the “IC50 on PDE7B relative to PDE7A” value (PDE7B) was 80 fold and the “stimulation of 5FOA-resistant growth, PDE7A-expressing strain” value (human PDE7A1) was “most effective compound for stimulation of 5FOA-resistant growth”. For the same compound, the “stimulation of 5FOA-resistant growth, PDE7B-expressing strain” value (human PDE7B1) was “rather poor inhibitor of PDE7B, equal to BC11 and BC39, and far less effective than BC30”, the “TNFα release, combined with rolipram, 3 hours LPS” value [1] was “modestly enhances the rolipram-mediated reduction of TNFα release” and the “TNFα release, combined with rolipram, 20 hours LPS” value [1] was “modestly enhances the rolipram-mediated reduction of TNFα release”.
With `N#Cc1sc2sc(C#N)c(-c3ccco3)c2c1N` [BC30, 3-amino-4-(2-furyl) thieno[2,3-b]thiophene-2,5-dicarbonitrile] the IC50 (PDE7A) was 1100 nM, the IC50 (PDE7B) was 3700 nM and the “effect on Km of PDE7B” value (PDE7B; data not shown) was “appears to increase the Km of PDE7B”. The “IC50 on PDE7B relative to PDE7A” value (PDE7B) was “four-fold lower IC50 on PDE7A than PDE7B”, the “PDE7A inhibition upon rescreening” value (human PDE7A1; 2μM, data not shown) was “one of the most effective PDE7A inhibitors” and the “rank of Composite Z score in PDE7A HTS” value (human PDE7A1; 20μM screen, 48,176 compounds) was 40. The “stimulation of 5FOA-resistant growth, PDE7A-expressing strain” value (human PDE7A1) was “very potent at low micromolar concentrations”, the “stimulation of 5FOA-resistant growth, PDE7B-expressing strain” value (human PDE7B1) was “the best inhibitor of PDE7B” and the “effect on 5FOA growth, human PDE4A1 strain” value (human PDE4A1) was “no effect on the growth”. The “effect on 5FOA growth, human PDE4B2 strain” value (human PDE4B2) was “no effect on the growth”, the “effect on 5FOA growth, human PDE4D3 strain” value (human PDE4D3) was “no effect on the growth” and the “activity in HTS, mouse PDE4A1 strain” value (mouse PDE4A1) was “very weak activity”. For the same compound, the “effect on 5FOA growth, PDE1B strain” value (PDE1B) was “no effect on growth”, the “effect on 5FOA growth, PDE1C strain” value (PDE1C) was “no effect on growth” and the “effect on 5FOA growth, PDE2A strain” value (PDE2A) was “no effect on growth”. The “effect on 5FOA growth, PDE3B strain” value (PDE3B) was “no effect on growth”, the “effect on 5FOA growth, PDE5A strain” value (PDE5A) was “no effect on growth” and the “effect on 5FOA growth, PDE8A strain” value (PDE8A) was “no effect on growth”. For the same compound, the “effect on 5FOA growth, PDE9A strain” value (PDE9A) was “no effect on growth”, the “effect on 5FOA growth, PDE11A strain” value (PDE11A) was “no effect on growth” and the “OD600 of PDE10A-expressing strain” value (PDE10A) was 0.53. For the same compound, the “effect on Vmax of PDE4D catalytic domain” value ([2]; 25 nM compound, varying cAMP) was “doubling the Vmax”, the “effect on cAMP hydrolysis by PDE4D catalytic domain” value ([2]; 2μM compound, data not shown) was “significantly stimulate cAMP hydrolysis” and the “concentration producing the maximum increase in PDE4D catalytic domain activity” value ([2]; enzyme concentration 16 nM) was 25 nM. For the same compound, the “effect on activity of full-length PDE4D2” value [3] was “neither BC30 nor the other compounds that stimulate the catalytic domain of PDE4D affect the activity of the full-length PDE4D2”, the “TNFα release, combined with rolipram, 3 hours LPS” value [1] was “dramatic reduction of TNFα release” and the “TNFα release, combined with rolipram, 20 hours LPS” value [1] was “dramatic reduction of TNFα release”. For the same compound, the “TNFα release, compound alone, 3 hours LPS” value [1, 4] was “significant reduction in TNFα release” and the “TNFα release, compound alone, 20 hours LPS” value [1, 4] was “significant reduction in TNFα release”.
With `C[C@]12CCC(=O)C=C1C=C[C@@H]1[C@@H]2CC[C@@]2(C)[C@H]1CC[C@@]21CCC(=O)O1` [canrenone, reference compound] the “average OD600 in PDE7A HTS” value (human PDE7A1) was > 0.821.
